Experiments:
[1] = test system: Radical scavenging activity; assay: Antioxidant activity assessed as DPPH free radical scavenging activity in cell-free system after 30 mins; format: functional
Outline: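 Compound dissolved in DMSO and DPPH in ethanol. Decrease in absorbance read at 515 nm after incubation. Percent radical scavenging calculated relative to a DMSO-treated control.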

[2] = target: Urease (Canavalia ensiformis) (UniProt P07374); assay: (§1) Inhibition of jack bean urease assessed as ammonia production after 15 mins by indophenol method; parameters: inhibition: concentration or dose not given beside the values
Outline: (§2)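 Jack bean urease preincubated with test sample at 30 °C for 15 min in buffer containing 100 mM urea, pH 6.8. Ammonia measured by the indophenol method, using phenol reagent (1% w/v phenol, 0.005% w/v sodium nitroprusside) and alkali reagent (0.5% w/v NaOH, 0.1% active chloride NaOCl). Absorbance at 630 nm read after 50 min. Run in triplicate; % inhibition calculated from OD test/OD control; thiourea as standard.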

Urease = Urease (Canavalia ensiformis, UniProt P07374); assay: as §1; outline: as §2
[3] = Antioxidant activity assessed as Superoxide anion radical scavenging activity in cell-free system; format: functional
Outline: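 NADH–NBT–PMS system in 0.1 M phosphate buffer, pH 7.4, with sample added from a 1 mM DMSO stock; other reagents made up in buffer. Run at room temperature. Superoxide followed as blue formazan formation at 560 nm.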

Sequence of Urease (Canavalia ensiformis) (P07374 whole entry, looked up): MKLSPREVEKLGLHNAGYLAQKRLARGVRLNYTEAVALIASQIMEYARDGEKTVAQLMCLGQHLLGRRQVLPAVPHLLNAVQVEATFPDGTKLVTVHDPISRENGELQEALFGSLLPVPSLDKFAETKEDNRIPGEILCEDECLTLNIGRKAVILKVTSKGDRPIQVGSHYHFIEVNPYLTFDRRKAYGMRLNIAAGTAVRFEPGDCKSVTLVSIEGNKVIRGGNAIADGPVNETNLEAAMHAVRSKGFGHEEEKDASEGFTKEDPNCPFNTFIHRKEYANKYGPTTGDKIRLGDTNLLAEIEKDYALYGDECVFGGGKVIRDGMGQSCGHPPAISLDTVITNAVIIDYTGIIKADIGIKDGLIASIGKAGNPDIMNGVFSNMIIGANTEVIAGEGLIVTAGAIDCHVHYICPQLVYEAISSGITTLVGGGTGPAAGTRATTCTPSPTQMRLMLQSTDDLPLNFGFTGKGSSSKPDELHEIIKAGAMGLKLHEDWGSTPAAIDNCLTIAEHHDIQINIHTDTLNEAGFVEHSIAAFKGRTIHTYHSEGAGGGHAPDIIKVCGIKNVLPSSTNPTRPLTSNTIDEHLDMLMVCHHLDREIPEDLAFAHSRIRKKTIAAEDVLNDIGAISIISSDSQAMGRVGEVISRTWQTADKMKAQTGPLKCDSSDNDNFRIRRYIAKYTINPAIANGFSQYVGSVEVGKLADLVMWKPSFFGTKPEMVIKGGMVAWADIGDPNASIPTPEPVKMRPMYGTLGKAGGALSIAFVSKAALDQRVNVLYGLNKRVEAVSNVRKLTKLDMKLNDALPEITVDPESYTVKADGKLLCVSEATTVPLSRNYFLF
Sequence of Urease (P07374 whole entry): as the sequence (P07374 whole entry, looked up) above

SMILES | IC50 [1] | inhibition [2] | IC50 (Urease) | IC50 [3] | IC10 [2]
Cc1cccc(C)c1Nc1nnc(-c2ccc(Cl)cc2)s1 | 320 µM | 91.1% | 215 µM | 255 µM | 
Cc1ccc(-c2n[nH]c(=S)n2-c2c(C)cccc2C)cc1 |  | 6.8% |  |  | 
NC(N)=S |  |  |  |  | 21 µM
Cc1ccccc1-c1n[nH]c(=S)n1-c1cccc(C)c1C |  | 43.4% |  |  | 
Cc1ccc(Nc2nnc(-c3cccc(Cl)c3)s2)c(C)c1 |  | 12.4% |  | 124 µM | 
Cc1cccc(Nc2nnc(-c3ccc(Cl)cc3)s2)c1C |  | 52.8% | 484 µM | 139 µM | 
Cc1cccc(Nc2nnc(-c3ccccc3)s2)c1C |  | 56.8% | 426 µM |  | 
Cc1cccc(C)c1-n1c(-c2cccc(Cl)c2)n[nH]c1=S |  | 64.8% | 357 µM |  | 
Cc1ccc(Nc2nnc(-c3ccc([N+](=O)[O-])cc3)s2)c(C)c1 |  | 7.2% |  | 94.8 µM | 
Cc1ccc(-n2c(-c3ccc(Cl)cc3)n[nH]c2=S)c(C)c1 | 292 µM | 88.6% | 171 µM |  | 
Cc1ccc(-c2nnc(Nc3c(C)cccc3C)s2)cc1 |  | 27.1% |  |  | 
Cc1cccc(C)c1Nc1nnc(-c2ccccc2Cl)s1 |  | 82.8% | 313 µM |  | 
Cc1ccc(-n2c(-c3cccc([N+](=O)[O-])c3)n[nH]c2=S)c(C)c1 | 242 µM | 97% | 45.6 µM |  | 
CCCOC(=O)c1cc(O)c(O)c(O)c1 [PROPYL GALLATE] | 30.5 µM |  |  | 106 µM | 
Cc1cccc(C)c1-n1c(-c2ccc(Cl)cc2)n[nH]c1=S |  | 7.5% |  |  | 
Cc1cccc(C)c1-n1c(-c2ccccc2Cl)n[nH]c1=S |  | 48.3% |  |  | 
Cc1ccc(Nc2nnc(-c3cccc([N+](=O)[O-])c3)s2)c(C)c1 |  | 73.4% | 398 µM | 131 µM | 
Cc1ccc(-n2c(-c3cccc(Cl)c3)n[nH]c2=S)c(C)c1 |  | 53.1% | 460 µM |  | 
Cc1cccc(-n2c(-c3ccc(Cl)cc3)n[nH]c2=S)c1C |  | 48.3% |  |  | 
Cc1cccc(-n2c(-c3ccccc3)n[nH]c2=S)c1C |  | 93.4% | 86 µM |  | 
